In ChEMBL document CHEMBL3351805, “Giffonins A-I, antioxidant cyclized diarylheptanoids from the leaves of the hazelnut tree (Corylus avellana), source of the Italian PGI product "Nocciola di Giffoni"” (J Nat Prod, 2015) one finds inhibition data, which are given here for ten molecules.

In assay [1] the test system is Plasma. Description: Antioxidant activity in human plasma assessed as H2O2-induced lipid peroxidation at 10 uM after 30 mins by TBARS assay. It counts as functional, cell-free. An outline of the steps:
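Fresh plasma from medication-free human donors, incubated 30 min at 37 °C with compound (final 0.1–100 μM; DMSO <0.05% final) plus 2 mM H₂O₂. Stopped on ice, then mixed with an equal volume of cold 20% TCA in 0.6 M HCl and spun. Supernatant heated 15 min with 0.12 M TBA in 0.26 M Tris pH 7.0. TBARS read at 532 nm (ε = 156 000 M⁻¹ cm⁻¹). n=3 independent experiments.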

Assay [2] relates to Plasma. Description: Antioxidant activity in human plasma assessed as H2O2/Fe2+-induced lipid peroxidation at 10 uM after 30 mins by TBARS assay. It is filed as functional, cell-free. An outline of the steps:
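Reaction stopped on ice; TCA/HCl precipitation, centrifugation at 1200g. Supernatant boiled 15 min with thiobarbituric acid in Tris pH 7.0. A532 converted to TBARS via ε = 156 000 M⁻¹ cm⁻¹. Three independent experiments; paired Student's t test.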

Molecules are shown by their SMILES.

The term inhibition denotes the share of the control response that was lost under treatment. With `O=C1/C=C/CCc2ccc(O[C@@H]3O[C@H](CO)[C@@H](O)[C@H](O)[C@H]3O)c(c2)-c2cc(ccc2O[C@@H]2OC[C@H](O)[C@H](O)[C@H]2O)CC1`, the inhibition with Plasma [1] amounted to 12.6%; with Plasma [2], 18.1%.

As for `COc1c(O)cc2cc1Oc1ccc(cc1)CC[C@@H](O)/C=C/C=C\2`, the inhibition stood at 55.8% in the assay with Plasma [1] and 50.6% in the assay with Plasma [2].

For `COc1c2cc(c(OC)c1O)Oc1ccc(cc1)CCC(=O)CC/C=C\2`, the inhibition was found to be 64.3% in the assay on Plasma [1] and 63.2% with Plasma [2].

For the molecule `COc1c2cc(c(OC)c1O)Oc1ccc(cc1)CC[C@@H](O)/C=C/C=C\2`, the inhibition was determined as 37.6% with Plasma [1] and 35.5% in the assay with Plasma [2].

With `COc1c2cc(c(OC)c1O)Oc1ccc(cc1)CCC(=O)C[C@@H](O)/C=C\2`, the inhibition in the assay with Plasma [1] stood at 12.1%; in the assay on Plasma [2], 12%.

In the case of `COc1c2cc(c(OC)c1O)Oc1ccc(cc1)CCCC[C@@H](O)/C=C\2`, the inhibition amounted to 20.8% with Plasma [1] and 30.8% in the assay with Plasma [2].

In the case of `COc1cc(/C=C/C(=O)CC(=O)/C=C/c2ccc(O)c(OC)c2)ccc1O`, the inhibition in the assay with Plasma [1] was found to be 19.2%; with Plasma [2] it was 18.6%.

Regarding `COc1c2cc(c(OC)c1O)Oc1ccc(cc1)[C@@H](O)CC(=O)CC/C=C/2`, the inhibition in the assay on Plasma [1] turned out to be 2.2%; in the assay with Plasma [2], 7.3%.

As for `COc1c2cc(c(OC)c1O)Oc1ccc(cc1)CCC(=O)CC/C=C/2`, the inhibition turned out to be 8.1% with Plasma [1] and 36.8% in the assay on Plasma [2].

With `COc1c2cc(c(OC)c1O)Oc1ccc(cc1)CC[C@@H](O)CC/C=C\2`, the inhibition with Plasma [1] is 16.4%; in the assay on Plasma [2], 28.2%.
